One test relates to hpol η. The test can be described thus: Steady-state kinetic analysis of hpol η activity in the presence of inhibitor. It counts as biochemical, human. Particulars: for kcat: varying dTTP. The gist of the method:
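Recombinant hpol η (His/GST-tagged in E. coli BL21(DE3), nickel then GST affinity, GST cleaved) in the fluorescence strand-displacement assay (TAMRA-labelled displaced strand), in 50 mM Tris pH 8.0, 40 mM NaCl, 2 mM DTT, 0.01% Tween-20. dTTP was 1–100 µM and inhibitor 0 or 1–50 µM. RFU were converted to product, linear velocities fit to a hyperbola and corrected for enzyme concentration to give kcat and Km,dTTP.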

The target in a further test is T1, Dpo4 (Saccharolobus solfataricus, UniProt Q97W02).
T1 sequence (Q97W02 1-352): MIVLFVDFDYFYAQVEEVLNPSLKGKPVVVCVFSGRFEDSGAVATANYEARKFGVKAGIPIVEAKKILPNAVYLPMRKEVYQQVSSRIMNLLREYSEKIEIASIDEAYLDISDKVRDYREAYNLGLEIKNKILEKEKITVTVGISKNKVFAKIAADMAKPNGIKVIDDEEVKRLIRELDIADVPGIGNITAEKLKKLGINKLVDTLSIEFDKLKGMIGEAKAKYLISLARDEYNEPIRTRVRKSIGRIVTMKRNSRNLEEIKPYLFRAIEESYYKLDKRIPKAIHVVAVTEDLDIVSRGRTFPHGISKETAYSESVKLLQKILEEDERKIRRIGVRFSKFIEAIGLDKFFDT
The test can be described thus: Fluorescence-based polymerase assay, Dpo4. The format is biochemical, Sulfolobus solfataricus.

Test [1] addresses T2, human DNA polymerase eta (hpol η) (Homo sapiens, UniProt Q9Y253).
T2 sequence (Q9Y253 1-437): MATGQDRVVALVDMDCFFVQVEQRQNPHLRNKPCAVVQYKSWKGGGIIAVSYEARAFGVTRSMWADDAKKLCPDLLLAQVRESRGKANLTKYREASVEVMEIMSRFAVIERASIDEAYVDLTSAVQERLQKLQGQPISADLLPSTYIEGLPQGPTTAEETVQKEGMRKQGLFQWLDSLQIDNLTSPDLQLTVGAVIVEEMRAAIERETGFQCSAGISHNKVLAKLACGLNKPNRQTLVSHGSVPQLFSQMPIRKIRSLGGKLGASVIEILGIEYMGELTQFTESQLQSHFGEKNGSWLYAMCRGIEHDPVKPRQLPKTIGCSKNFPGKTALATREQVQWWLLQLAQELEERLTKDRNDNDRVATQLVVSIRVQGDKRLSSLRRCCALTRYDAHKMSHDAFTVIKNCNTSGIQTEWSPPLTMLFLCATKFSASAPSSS
The test is described as follows: Fluorescence-based polymerase strand-displacement assay, hpol η. The following applies: IC50 for inhibition of hpol η, 10 nM hpol η, 50 nM DNA, 0.1 mM dTTP; mean ± standard deviation, triplicate. It counts as biochemical.

Test [2] has as its target Human DNA polymerase beta (hpol β) (Homo sapiens, UniProt P06746). The test can be described thus: Fluorescence-based polymerase assay, hpol β. It counts as biochemical.
Test [3] addresses T3, human Y-family DNA polymerase kappa (hpol κ) (Homo sapiens, UniProt Q9UBT6).
T3 sequence (Q9UBT6 19-526): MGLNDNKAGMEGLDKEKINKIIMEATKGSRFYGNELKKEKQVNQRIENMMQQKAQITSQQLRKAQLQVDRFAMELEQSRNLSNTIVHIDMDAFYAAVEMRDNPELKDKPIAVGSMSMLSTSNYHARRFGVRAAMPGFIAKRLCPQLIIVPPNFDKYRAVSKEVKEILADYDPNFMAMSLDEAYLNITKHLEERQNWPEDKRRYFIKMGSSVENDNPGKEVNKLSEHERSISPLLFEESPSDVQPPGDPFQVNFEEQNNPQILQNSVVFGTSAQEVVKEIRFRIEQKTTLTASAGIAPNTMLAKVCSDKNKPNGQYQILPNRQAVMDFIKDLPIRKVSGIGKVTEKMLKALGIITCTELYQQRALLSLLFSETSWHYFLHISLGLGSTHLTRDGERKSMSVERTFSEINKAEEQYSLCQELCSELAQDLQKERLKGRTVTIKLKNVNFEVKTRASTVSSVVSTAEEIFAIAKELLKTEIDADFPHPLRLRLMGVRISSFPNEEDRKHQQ
The test can be described thus: Fluorescence-based polymerase assay, hpol κ. It counts as biochemical.

SMILES strings stand for the structures. Like-named read-outs stand apart in the source and are kept apart here.

1 compound from PMC3746001 (ACS chemical biology, 2013) can be followed below.

Take `O=C1NC(=S)NC(=O)C1=Cc1cn(C(=O)c2ccccc2Br)c2ccc(Cl)cc12` [ITBA-12, 5-((1-(2-bromobenzoyl)-5-chloro-1H-indol-3-yl)methylene)-2-thioxodihydropyrimidine-4,6(1H,5H)-dione]: the Km came to 6.7 ± 0.9 µM with hpol η (read-out: Km,dTTP, varying dTTP, [ITBA-12] 1 μM); 7.6 ± 1 µM in the test on hpol η (read-out: Km,dTTP, varying dTTP, [ITBA-12] 10 μM); 8.5 ± 1.4 µM with hpol η (read-out: Km,dTTP, varying dTTP, [ITBA-12] 20 μM); 15 ± 2 µM in the test with hpol η (read-out: Km,dTTP, varying dTTP, [ITBA-12] 40 μM); 26.7 ± 5.6 µM with hpol η (read-out: Km,dTTP, varying dTTP, [ITBA-12] 50 μM). Moreover, the kcat in the test on hpol η ([ITBA-12] 1 μM) amounted to 0.065 ± 0.0017 s⁻¹; in the test with hpol η ([ITBA-12] 10 μM) it was 0.0717 ± 0.0017 s⁻¹; in the test with hpol η ([ITBA-12] 20 μM), 0.0667 ± 0.0033 s⁻¹; in the test on hpol η ([ITBA-12] 40 μM), 0.07 ± 0.0033 s⁻¹; with hpol η ([ITBA-12] 50 μM), 0.0583 ± 0.005 s⁻¹. Also, the IC50 is around 80 µM on Dpo4, 29.8 ± 2.7 µM in test [1], 41 ± 24 µM in test [2] and 59 ± 11 µM in test [3]. Also, the “Fold difference in IC50 between hpol η and hpol β” value in test [2] (hpol β versus hpol η) is reported as ~ 1.4 fold. Moreover, in test [3] (hpol κ versus hpol η), the “IC50 for hpol κ relative to hpol η” value is given as “twice as high”.
